Test results from ChEMBL document CHEMBL2034918, “Synthesis and cytotoxic activity of new acridine-thiazolidine derivatives” (Bioorg Med Chem, 2012).
The source made the active and inactive calls. The calls are words filed in the database; no cut-off is given here.

Tests used:
OVCAR-8 = test: Antiproliferative activity against human OVCAR8 cells after 72 hrs by MTT assay; format: functional, cell-based; conditions: OVCAR-8, 72 h
Procedure, shortened: (§1)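 Cancer lines kept in RPMI-1640 with 10% foetal bovine serum, 2 mM glutamine, penicillin/streptomycin, 37 °C, 5% CO₂. Seeded at 0.7 × 10⁵ cells/well (adherent) or 0.3 × 10⁶ cells/mL (suspension). After 24 h, compounds in DMSO added at 0.048–25 µg/mL for 72 h. Medium then replaced with 0.5 mg/mL MTT for 3 h. Formazan dissolved in DMSO, absorbance read at 595 nm.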

Nucleic Acid [1] = test: Binding affinity to calf thymus ssDNA in solution assessed as oxidation of exposed bases at 10^-4 M by differential pulse voltametry; format: nucleic-acid assay; conditions: Bos taurus
Procedure, shortened: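 ssDNA made by dissolving dsDNA (3.0 mg/mL) in 1 M HCl with heating for 1 h. Compound was incorporated into a carbon paste electrode; blank paste contained ethanol only. DPV at pH 4.5 in ssDNA solution (1.0 × 10⁻⁴ M): equilibration 5 s, step 2 mV, pulse amplitude 50 mV, scan rate 5 mV/s.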

Nucleic Acid [2] = test: Binding affinity to calf thymus dsDNA in biosensor assessed as oxidation of exposed bases at 10^-4 M by differential pulse voltametry; format: nucleic-acid assay; conditions: Bos taurus
Procedure, shortened: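 Glassy carbon electrode polished with alumina, then pretreated by five cyclic scans 0 to +1.4 V in acetate buffer pH 4.5. Electrode coated with a dsDNA gel layer, then 20 µL of 10⁻⁴ M ethanolic compound added with drying. DPV in acetate buffer from 0 to 1.4 V: pulse amplitude 50 mV, pulse width 70 ms, step 2 mV, scan rate 5 mV/s, 25 °C. An untreated dsDNA electrode served as blank.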

HL-60 = test: Antiproliferative activity against human HL60 cells after 72 hrs by MTT assay; format: functional, cell-based; conditions: HL-60, 72 h; procedure, shortened: as §1
SF-295 = test: Antiproliferative activity against human SF295 cells after 72 hrs by MTT assay; format: functional, cell-based; conditions: SF-295, 72 h; procedure, shortened: as §1
[3] = Haemolysis in mouse erythrocytes at 200 ug/mL after 30 mins by spectrophotometry; format: ADME, cell-based; conditions: erythrocyte, 0.5 h
Procedure, shortened: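 Mouse erythrocytes used as a 2% suspension in 0.85% NaCl with 10 mM CaCl₂. Compounds tested across 1.5–200 µg/mL with 1% Triton X-100 as positive control. Incubated 30 min at room temperature, then centrifuged. Released haemoglobin in the supernatant measured at 540 nm.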

COLO 205 = test: Antiproliferative activity against human COLO205 cells after 72 hrs by MTT assay; format: functional, cell-based; conditions: COLO 205, 72 h; procedure, shortened: as §1
PC-3 [4] = test: Antiproliferative activity against human PC3 cells after 72 hrs by MTT assay; format: functional, cell-based; conditions: PC-3, 72 h; procedure, shortened: as §1
Hs-578T = test: Antiproliferative activity against human Hs578T cells after 72 hrs by MTT assay; format: functional, cell-based; procedure, shortened: as §1
MDA-MB-231 = test: Antiproliferative activity against human MDA-MB-231 cells after 72 hrs by MTT assay; format: functional, cell-based; conditions: MDA-MB-231, 72 h; procedure, shortened: as §1
HCT-8 = test: Antiproliferative activity against human HCT8 cells after 72 hrs by MTT assay; format: functional, cell-based; conditions: HCT-8, 72 h; procedure, shortened: as §1
MX1 = test: Antiproliferative activity against human MX1 cells after 72 hrs by MTT assay; format: functional, cell-based; conditions: MX1, 72 h; procedure, shortened: as §1
K562 = test: Antiproliferative activity against human K562 cells after 72 hrs by MTT assay; format: functional, cell-based; conditions: K562, 72 h; procedure, shortened: as §1
HCT-15 = test: Antiproliferative activity against human HCT15 cells after 72 hrs by MTT assay; format: functional, cell-based; conditions: HCT-15, 72 h; procedure, shortened: as §1
V79 [5] = test: Selectivity ratio of IC50 for chinese hamster V79 cells to IC50 for human SF295 cells
PBMC = test: Cytotoxicity against human PBMC after 72 hrs by alamar blue assay; format: cell-based
Procedure, shortened: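 PBMC isolated from heparinised blood of healthy non-smoking donors by Ficoll-Hypaque density gradient. Cultured in RPMI-1640 with 20% FBS, glutamine, antibiotics and 2% phytohaemagglutinin at 37 °C, 5% CO₂. Plated at 3 × 10⁵ cells/mL; compounds in DMSO added at 0.048–25 µg/mL after 24 h, 72 h exposure. Alamar blue (resazurin) added 24 h before the end; absorbance read at 570 and 595 nm. IC50 by nonlinear regression.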

CCRF-CEM = test: Antiproliferative activity against human CEM cells after 72 hrs by MTT assay; format: functional, cell-based; procedure, shortened: as §1
SW-620 = test: Antiproliferative activity against human SW620 cells after 72 hrs by MTT assay; format: functional, cell-based; conditions: SW-620, 72 h; procedure, shortened: as §1
UACC-62 = test: Antiproliferative activity against human UACC62 cells after 72 hrs by MTT assay; format: functional, cell-based; conditions: UACC-62, 72 h; procedure, shortened: as §1
DU-145 = test: Antiproliferative activity against human DU145 cells after 72 hrs by MTT assay; format: functional, cell-based; conditions: DU-145, 72 h; procedure, shortened: as §1
MDA-MB-435 = test: Antiproliferative activity against human MDA-MB-435 cells after 72 hrs by MTT assay; format: functional, cell-based; conditions: MDA-MB-435, 72 h; procedure, shortened: as §1
V79 [6] = test: Cytotoxicity against chinese hamster V79 cells after 72 hrs by MTT assay; format: cell-based; conditions: Cricetulus griseus, V79, 72 h
Procedure, shortened: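 V79 Chinese hamster lung fibroblasts grown in MEM with Earle's salts, 10% foetal bovine serum, 2 mM glutamine, penicillin/streptomycin, 37 °C, 5% CO₂. Seeded at 0.7 × 10⁵ cells/well. Compounds in DMSO added at 0.048–25 µg/mL after 24 h and left 72 h. MTT 0.5 mg/mL for 3 h, formazan in DMSO read at 595 nm. IC50 by nonlinear regression, two experiments in duplicate.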

LNCaP = test: Cytotoxicity against human LNCAP cells after 24 hrs by MTT assay; format: functional, cell-based
PC-3 [7] = test: Cytotoxicity against human PC3 cells after 24 hrs by MTT assay; format: functional, cell-based; conditions: PC-3, 24 h

Compound | IC50 (OVCAR-8) [µM] | Activity (Nucleic Acid [1]) | Activity (Nucleic Acid [2]) | IC50 (HL-60) [µM] | IC50 (SF-295) [µM] | Activity [3] | IC50 (COLO 205) [µM] | IC50 (PC-3 [4]) [µM] | IC50 (HCT-8) [µM] | IC50 (K562) [µM] | IC50 (HCT-15) [µM] | Ratio IC50 (V79 [5]) | IC50 (PBMC) [µM] | IC50 (CCRF-CEM) [µM] | IC50 (SW-620) [µM] | IC50 (UACC-62) [µM] | IC50 (DU-145) [µM] | IC50 (MDA-MB-435) [µM] | IC50 (V79 [6]) [µM] | other results
CCOC(=O)/C(C#N)=C/c1c2ccccc2nc2ccccc12 | 23.3 | Active | Active | 4.07 | 54.7 | Non-toxic | – | – | – | – | – | – | – | – | – | – | – | – | – | –
O=C1S/C(=C\c2c3ccccc3nc3ccccc23)C(=O)N1Cc1ccc(Cl)cc1 | 5.7 | Active | Active | > 58 | 5.8 | Non-toxic | 6.3 | 13 | 8.3 | > 58 | 21.5 | 3.1 | > 58 | > 58 | 20.1 | 29 | 9.5 | 22.2 | 17.9 | IC50 (Hs-578T): > 58 µM; IC50 (MDA-MB-231): > 58 µM; IC50 (MX1): > 58 µM
Cc1c(C)c2c(c(C)c1O)CCC(C)(COc1ccc(/C=C3/SC(=O)NC3=O)cc1)O2 (stereo unspecified) | – | – | – | – | – | – | – | – | – | – | – | – | – | – | – | – | – | – | – | IC50 (LNCaP): 14 µM; IC50 (PC-3 [7]): 20 µM
O=C1SC(=Cc2c3ccccc3nc3ccccc23)C(=O)N1Cc1ccc(Br)cc1 (mixture of isomers) | 37.2 | Active | Active | > 52.6 | 7.2 | Non-toxic | > 52.6 | 8.6 | 11.2 | > 52.6 | 19.8 | 3.1 | > 52.6 | > 52.6 | 35.5 | 50.7 | – | 25.9 | 22.6 | –
Cc1ccc(CN2C(=O)S/C(=C\c3c4ccccc4nc4ccccc34)C2=O)cc1 | 19.7 | Active | Active | > 60.9 | 7.8 | Non-toxic | 46.4 | 17.7 | 7.4 | > 60.9 | 29.2 | 3.7 | > 60.9 | > 60.9 | 26.8 | 21.1 | > 60.9 | 15.6 | 28.5 | IC50 (Hs-578T): > 60.9 µM; IC50 (MDA-MB-231): > 60.9 µM; IC50 (MX1): > 60.9 µM
O=C1SC(=Cc2c3ccccc3nc3ccccc23)C(=O)N1Cc1ccc(F)cc1 (mixture of isomers) | 9.3 | Active | Active | > 60.3 | 5.6 | Non-toxic | 23 | 27.1 | 5.6 | > 60.3 | 58 | 5.9 | > 60.3 | > 60.3 | 31.3 | 9.5 | – | 14.1 | 32.7 | –
Cc1c(C)c2c(c(C)c1O)CCC(C)(COc1ccc(CC3SC(=O)NC3=O)cc1)O2 (stereo unspecified) [TROGLITAZONE] | – | – | – | – | – | – | – | – | – | – | – | – | – | – | – | – | – | – | – | IC50 (LNCaP): 22 µM; IC50 (PC-3 [7]): 30 µM
COc1cc(NS(C)(=O)=O)ccc1Nc1c2ccccc2nc2ccccc12 [AMSACRINE] | 1.4 | – | – | 0.08 | 0.5 | – | 1.1 | 3.3 | 0.3 | – | 0.3 | – | 21.7 | – | 0.3 | – | 0.3 | – | 5.8 | –
